From PubChem BioAssay
Shown are actives, neighbours in structure and some others; about 2.5% of the full set was active somewhere.
TRPC6 inhibitor = mouse TRPC6 channel inhibition | Q61143 | HEK293-TRPC6, membrane potential dye, ACh-evoked depolarization; hits give low values | B-score at 10 µM | actives 1.1% (n = 310,000) | AID 2553;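 active = B-score under library mean minus 3 SD, initial fluorescence not abnormally high, positive integrated signal ratio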;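 note: B-score derived from integrated fluorescence ratio over the kinetic read; more negative B-score means stronger inhibition of depolarization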
TRPC6 act = activates the mouse TRPC6 cation channel | HEK293-TRPC6 membrane potential dye fluorescence; hits give high values | B-score at 10 µM | AID 2550 | actives 0.13% (n = 310,000) | Q61143;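 active = B-score of the integrated fluorescence ratio above library mean plus 3 SD, and starting fluorescence ratio within library mean plus 5 SD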;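 note: higher score means more depolarization so channel activation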
TRPC4 inh = inhibitors of mouse TRPC4 channel; HEK293 TRPC4beta/mu-opioid, DAMGO-evoked Fluo4 calcium flux; hits give low values; B-score at 10 µM; actives 0.39% (n = 300,000); Q9QUQ5; AID 2247;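 active = B-score over 3 SD under the library average, no early fluorescence shift, positive overall ratio signal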
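test system = HEK293 cells with stable TRPC4beta plus mu-opioid receptor expression | detection = Fluo4 Ca2+ flux fluorescence | read-out = integrated fluorescence ratio relative to baseline, converted to per-well B score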
Platelet DG rel = platelet dense granule release activity; inhibition, %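 (compounds screened at 7.5 µM in platelet-rich plasma)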; AID 1663; human platelet-rich plasma, SFLLRN dense granule ATP release, luminescence; actives 0.22% (n = 300,000);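 active = mean replicate score, as percent of positive control, at or above 50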
TRPC4 act = opens the mouse TRPC4 cation channel; B-score at 10 µM; Q9QUQ5; HEK293 TRPC4beta/mu-opioid, Fluo4 calcium fluorescence; hits give high values; actives 0.49% (n = 310,000);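 active = B-score above 5 SD of library B-scores, and initial fluorescence ratio not above library mean plus 5 SD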;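 note: positive B-score marks a calcium rise read as TRPC4 activation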
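Material: TRPC4beta and mu-opioid receptor HEK293 stable cells | Incubation: 45 min room-temperature Fluo4 loading, 110 s read | Detection: Kinetic Fluo4 calcium fluorescence | Measure: Integrated baseline-normalised fluorescence ratio, converted to per-well B score | Benchmarks: Low control buffer alone, high control maximal DAMGO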
TRPC4 potent = allosterically enhances the mouse TRPC4 cation channel | actives 0.42% (n = 310,000) | Q9QUQ5 | HEK293 TRPC4beta/mu-opioid, DAMGO EC20, Fluo-4 Ca2+ flux; hits give high values | B-score at 10 µM;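 active = B-score of calcium response area above 5 SD of library B-scores, with initial fluorescence ratio within 5 SD of library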;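 note: B-score of integrated fluorescence ratio over time as area under calcium response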
* = called active by the depositor; i = inactive.

SMILES | TRPC6 inhibitor | TRPC6 act | TRPC4 inh | Platelet DG rel | TRPC4 act | TRPC4 potent
O=C(Cc1c(F)cccc1Cl)Nc1nc2ccccc2s1 | i | i | i | -8 | i | i
Cc1cc(C(=O)CN2C(=O)C(=O)N(CC(C)C)C2=O)c(C)n1-c1ccccc1F | i | i | i | 1 | i | 15*
CN(CC(=O)Nc1ccccc1Br)C(=O)C(Cc1ccccc1)NC(=O)c1ccccc1 (configuration not stated) | i | i | i | 59* | i | i
CCOC(=O)N1CCN(CC(O)COc2c(C)cc(C)cc2C)CC1 (configuration not stated) | i | i | i | 17 | i | i
Cc1ccc(-n2cc(CN3CCN(Cc4nccn4C)CC3)c(-c3ccc(F)cc3)n2)cc1 | i | i | i | -2 | i | i
C=CCn1c(C)nc2c(sc3nc4c(cc32)COC(C)(C)C4)c1=O | i | i | i | 8 | i | i
C=CCc1cccc(CNc2c(C)cc(C)cc2C)c1O | i | i | i | 3 | i | i
Cc1cc(C)cc(N(C(=O)c2csnn2)C(C(=O)NC(C)(C)C)c2cccnc2)c1 (configuration not stated) | i | i | i | 18 | i | i
Cc1nc2sccn2c(=O)c1S(=O)(=O)NCC(C)c1ccccc1 (configuration not stated) | i | i | i | 58* | i | i
Cc1ccc(Cn2c(C3CCCN3c3nc(-c4ccc(F)cc4)cs3)nc3cc(Cl)c(Cl)cc32)cc1 (configuration not stated) | i | i | i | 11 | i | i
CCCc1nc2ccccc2n1Cc1ccccc1OC | i | i | -7* | -4 | i | i
CCOc1ccc(C2=C(C=Nc3c(C)n(C)n(-c4ccccc4)c3=O)C(c3ccc(F)cc3)c3ccccc3O2)cc1 (configuration not stated) | i | i | i | 0 | i | i
COC(=O)[C@@]12CCCN1[C@H](c1ccc(-c3ccc(OC)cc3)cc1)[C@@H]1C(=O)N(C)C(=O)[C@@H]12 | i | i | i | -1 | i | 24*
CCCc1cc(=O)oc2c(CN3CCCC3)c(O)c(Cl)cc12 | i | i | i | -2 | i | i
Cc1ccc(NS(=O)(=O)c2ccc(C(=O)N3CC(C)CC(C)C3)cc2)cc1 (configuration not stated) | i | i | i | -1 | 104* | i
CC(C)OCCCn1c(=N)c(C(N)=S)cc2c(=O)n3ccccc3nc21 | -7.6* | i | i | 7 | i | i
CCN1CCN(CC(=O)N2c3ccccc3Sc3ccccc32)CC1 | i | i | i | 12 | i | i
CC1(c2ccccc2)NC(=O)N(CC(=O)N2CCN(S(=O)(=O)c3cccs3)CC2)C1=O (configuration not stated) | i | i | i | -2 | i | i
COc1cc2ccccc2cc1C(=O)NCC(c1cccs1)N(C)C (configuration not stated) | i | i | i | 1 | 179* | i
COc1cccc(NC(=O)CN(C)C(=O)c2ccc3c(c2)S(=O)(=O)N=C2CCCCCN23)c1 | i | i | i | -6 | i | i
S=C(NC1CCCC1)N1CCN(c2ncccn2)CC1 | i | i | i | 0 | i | i
CCC(C)c1ccc(OCCn2cc(/C=N/NC(=O)CSc3nnc(C)s3)c3ccccc32)cc1 (configuration not stated) | i | i | i | 2 | i | i
O=C(OCC(=O)C12CC3CC(CC(C3)C1)C2)c1ccc(O)cc1O | i | i | i | -2 | i | i
COC(=O)c1ccc(S(=O)(=O)N2CCN(C)CC2)n1C | i | i | i | 17 | i | i
COc1ccc(C(=O)Nc2cccnc2)cc1 | i | i | i | -5 | i | i
SMILES | TRPC6 inhibitor | TRPC6 act | TRPC4 inh | Platelet DG rel | TRPC4 act | TRPC4 potent
Cc1ccc(NC(=O)CN2CCc3ccccc3C2)cc1S(=O)(=O)N1CCOCC1 | i | i | -9* | -1 | 70* | i
Cc1ccc(-c2cn(-c3ccccc3)c(SCC(N)=O)n2)cc1C | i | i | i | -5 | i | 21*
CC(=O)Nc1ccc(CN2CCC(CO)(CCOc3ccccc3)CC2)cc1 | i | i | i | 15 | i | i
C/C(=N\Nc1ccc(C(=O)O)cc1)c1ccc2c(c1)Nc1ccccc1S2 | i | i | -6* | 3 | i | i
Cc1cc2cc(C#N)c(NCCNC(=S)NCCCN3CCOCC3)nc2cc1C | i | i | -6* | -4 | i | i
Cc1ccc(Cl)c(OCC(=O)Nc2ccccc2C(=O)NC2CC2)c1 | i | i | i | 53* | i | i
COc1ncnc2sc(-c3ccccc3)cc12 | i | i | i | 61* | i | i
CCCn1c(C2CCCN2c2nc(-c3ccc(C)cc3)cs2)nc2ccccc21 (configuration not stated) | i | i | i | 8 | 46* | i
Cc1cc(C)c(S(=O)(=O)Nc2ncn[nH]2)cc1C | i | i | i | 0 | i | i
CCOP(=O)(OCC)c1nc(-c2cccc3ccccc23)oc1NCc1ccc(OC)cc1 | i | i | i | 12 | i | 13*
Cc1cc(OCC(=O)N(C(C)C)C(C)C)cc(C)c1Br | i | i | i | -10 | i | 38*
COCCN(C(=O)Nc1ccccc1OC)c1nc2ccccc2s1 | i | i | i | -1 | i | i
COc1ccc(OCCNC(=O)C(c2ccccc2)c2ccccc2)cc1 | i | i | i | -2 | i | i
CCOC(=O)C1(CCOC)CCN(C(C)CCc2ccc(OC)cc2)CC1 (configuration not stated) | i | i | -7* | 2 | i | i
O=C(O)/C(=C\c1ccco1)NC(=O)c1cccc2ccccc12 | i | i | i | 1 | i | i
CCC(C)C(NC(=O)/C(=C\c1ccccc1)NC(=O)c1ccc(OC)cc1)C(=O)O (configuration not stated) | i | i | i | 3 | i | i
COc1ccc(C(=O)NNC(=S)NC(=O)c2cccs2)cc1 | i | i | i | -2 | 85* | i
Cc1ccccc1N(CC(=O)N/N=C/c1ccc(F)cc1)C(=O)c1ccccc1 | i | i | i | 2 | 91* | i
COCCNC(=O)/C(C#N)=C/c1ccc(O)cc1 | i | i | i | 86* | i | i
CCn1c(=O)c(C(=O)NNC(=O)c2ccccc2Cl)c(O)c2ccccc21 | i | i | i | 18 | 51* | i
NC(=O)C1CCCN(CCc2ccccc2)C1 (configuration not stated) | i | i | i | 5 | 103* | i
COC(=O)c1sc(NC(=O)c2cc(-c3ccccc3)nc3ccccc23)c(C#N)c1C | i | i | i | -52 | i | 13*
